Results on two molecules are retold here after ChEMBL document CHEMBL1147109, “Genetic elements carrying erm(B) in Streptococcus pyogenes and association with tet(M) tetracycline resistance gene” (2007).

Test [1] has as its system Streptococcus pyogenes. Briefly: Antimicrobial activity against erythromycin-resistant Streptococcus pyogenes A-3 transconjugated with erm(B) and tet(M) genes. It counts as functional. Put shortly:
(§1)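 Transconjugants came from membrane-filter mating of the donor strain into recipient S. pyogenes 12RF (rifampin- and fusidic acid-resistant), done at least three times, and were confirmed by PCR to carry erm(B) and tet(M). MICs were then determined by broth microdilution to CLSI recommendations, with S. pneumoniae ATCC 49619 as quality control.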

Test [2] deals with Streptococcus pyogenes. In words: Antimicrobial activity against erythromycin-resistant Streptococcus pyogenes B-83 transconjugated with erm(B) and tet(M) genes. The test is classed as functional. Put shortly: as §1
For test [3], the system named is Streptococcus pyogenes. In words: Antimicrobial activity against erythromycin-resistant Streptococcus pyogenes C-105 transconjugated with erm(B) and tet(M) genes. It counts as functional. An outline of the steps:
as §1

For test [4], the system named is Streptococcus pyogenes. In words: Antimicrobial activity against tetracyclin-resistant Streptococcus pyogenes C-105 transconjugated with erm(B) and tet(M) genes. It counts as functional. Put shortly:
as §1

Test [5] relates to Streptococcus pyogenes. Briefly: Antimicrobial activity against erythromycin-resistant Streptococcus pyogenes D-112 transconjugated with erm(B) and tet(M) genes. It counts as functional. Put shortly:
as §1

In test [6] the test system is Streptococcus pyogenes. Briefly: Antimicrobial activity against erythromycin-resistant Streptococcus pyogenes E-115 transconjugated with erm(B) and tet(M) genes. The test is classed as functional. An outline of the steps:
as §1

Test [7] has as its system Streptococcus pyogenes. In words: Antimicrobial activity against Streptococcus pyogenes iMLS-A isolate A expressing tet(M), tndX gene. It counts as functional. Put shortly: (§2)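 Broth microdilution MICs per CLSI against clinical S. pyogenes isolates carrying erm(B); S. pneumoniae ATCC 49619 as quality control. For some isolates, tetracycline MICs were also read after induction: colonies from overnight brain heart infusion agar were grown on brain heart infusion agar with or without subinhibitory tetracycline (0.05 μg/ml), harvested within 20 h, then tested.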

The test system of test [8] is Streptococcus pyogenes. In words: Antimicrobial activity against tetracycline-susceptible Streptococcus pyogenes iMLS-A isolate expressing erm(B). The test is classed as functional. Put shortly: as §2
Test [9] has as its system Streptococcus pyogenes. In words: Antimicrobial activity against tetracyclin-resistant Streptococcus pyogenes cMLS isolate expressing erm(B). The test is classed as functional. Put shortly:
(§3)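 Broth microdilution MICs run to CLSI recommendations on clinical erm(B)-carrying S. pyogenes isolates, with S. pneumoniae ATCC 49619 as quality control. In some isolates, tetracycline MICs were also measured on cells grown for no longer than 20 h on brain heart infusion agar, with or without subinhibitory tetracycline (0.05 μg/ml).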

In test [10] the test system is Streptococcus pyogenes. In words: Antimicrobial activity against tetracycline-susceptible Streptococcus pyogenes cMLS isolate expressing erm(B). The test is classed as functional. An outline of the steps: as §2
The subject of test [11] is Streptococcus pyogenes. In words: Antimicrobial activity against Streptococcus pyogenes cMLS isolate B expressing tet(M), int, Xis gene. The test is classed as functional. Put shortly:
as §3

In test [12] the test system is Streptococcus pyogenes. In words: Antimicrobial activity against tetracycline-susceptible Streptococcus pyogenes cMLS isolate D expressing tet(M), Xis, tnpA, tnpR gene. It counts as functional. An outline of the steps:
as §2

In test [13] the test system is Streptococcus pyogenes. In words: Antimicrobial activity against tetracycline-susceptible Streptococcus pyogenes cMLS isolate E expressing tet(M), tndX gene. It counts as functional. Put shortly:
as §2

The test system of test [14] is Streptococcus pyogenes. In words: Antimicrobial activity against tetracycline-susceptible Streptococcus pyogenes cMLS isolate F. The test is classed as functional. Put shortly:
as §2

Test [15] has as its system Streptococcus pyogenes. In words: Antimicrobial activity against tetracycline-susceptible Streptococcus pyogenes cMLS isolate G expressing tnpA, tnpR gene. It counts as functional. Put shortly:
as §2

Test [16] relates to Streptococcus pyogenes. In words: Antimicrobial activity against tetracycline-resistant Streptococcus pyogenes cMLS isolate C expressing tet(M), Xis, tnpA, tnpR gene.

SMILES strings stand for the structures. Converted amounts (≈) assume the structure as drawn.

On to `CC[C@H]1OC(=O)[C@H](C)[C@@H](O[C@H]2C[C@@](C)(OC)[C@@H](O)[C@H](C)O2)[C@H](C)[C@@H](O[C@@H]2O[C@H](C)C[C@H](N(C)C)[C@H]2O)[C@](C)(O)C[C@@H](C)C(=O)[C@H](C)[C@@H](O)[C@]1(C)O` [ERYTHROMYCIN], for which the minimal inhibitory concentration (MIC) in the test on Streptococcus pyogenes [1], in the test on Streptococcus pyogenes [2], against Streptococcus pyogenes [3], with Streptococcus pyogenes [4], against Streptococcus pyogenes [5] and with Streptococcus pyogenes [6] was > 128 µg/mL in each case.

With `CN(C)[C@@H]1C(O)=C(C(N)=O)C(=O)[C@@]2(O)C(O)=C3C(=O)c4c(O)cccc4[C@@](C)(O)[C@H]3C[C@@H]12` [TETRACYCLINE], the MIC was 0.125 µg/mL (≈ 0.281 µM) in the test with Streptococcus pyogenes [7]; ≤ 0.125 µg/mL in the test with Streptococcus pyogenes [8]; 32 µg/mL (≈ 72 µM) in the test on Streptococcus pyogenes [9]; ≤ 0.125 µg/mL against Streptococcus pyogenes [10]; 32 µg/mL (≈ 72 µM) against Streptococcus pyogenes [11]; 0.125 µg/mL (≈ 0.281 µM) in the test with Streptococcus pyogenes [12]. Moreover, the MIC in the test with Streptococcus pyogenes [13] was 0.125 µg/mL (≈ 0.281 µM); against Streptococcus pyogenes [14] it was 0.125 µg/mL (≈ 0.281 µM); in the test with Streptococcus pyogenes [15], 0.125 µg/mL (≈ 0.281 µM); against Streptococcus pyogenes [1], 0.25 µg/mL (≈ 0.563 µM); against Streptococcus pyogenes [2] it was 32 µg/mL (≈ 72 µM); against Streptococcus pyogenes [3] it was 32 µg/mL (≈ 72 µM). Besides, the MIC amounted to 32 µg/mL (≈ 72 µM) with Streptococcus pyogenes [4], 0.25 µg/mL (≈ 0.563 µM) with Streptococcus pyogenes [5], 0.25 µg/mL (≈ 0.563 µM) in the test on Streptococcus pyogenes [6] and 32 µg/mL (≈ 72 µM) with Streptococcus pyogenes [16].
